The source of these data is ChEMBL document CHEMBL3856239, “Synthesis and Antiobesity Properties of 6-(4-Chlorophenyl)-3-(4-((3,3-difluoro-1-hydroxycyclobutyl)methoxy)-3-methoxyphenyl)thieno[3,2-d]pyrimidin-4(3H)-one (BMS-814580): A Highly Efficacious Melanin Concentrating Hormone Receptor 1 (MCHR1) Inhibitor” (J Med Chem, 2016).

pKi: −log10 of the molar value.

For series [1], the system named is Rattus norvegicus. Put plainly: Antiobesity activity in DIO Sprague-Dawley rat model assessed as reduction in caloric intake at 10 mg/kg, po qd for 28 days relative to vehicle control. The format is functional. Also noted: scale not given: the % may be the effect or the level left.
The test system of series [2] is Rattus norvegicus. Put plainly: Antiobesity activity in DIO Sprague-Dawley rat model assessed as reduction in body weight at 10 mg/kg, po qd for 28 days relative to vehicle control. In kind it is functional. Also noted: scale not given: the % may be the effect or the level left.
Series [3] in a line: Drug uptake in Sprague-Dawley rat brain assessed as parent compound level at 10 mg/kg, po measured after 8 hrs. Conditions: read-out: Drug uptake. The format is ADME, organism-based. In a few lines: (§1)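 Sprague-Dawley rats dosed orally once at 10 mg/kg as parent or glycinate prodrug (prodrug dose adjusted to parent), vehicle 0.5% Methocel/0.1% Tween 80/99.4% water; parent compound measured in brain 8 h post dose, n = 2.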

Series [4] in a line: AUC in Sprague-Dawley rat assessed as parent compound level at 10 mg/kg, po measured after 8 hrs. The format is ADME, organism-based. Further details: dose 10 mg/kg, time < 8 hr, route oral. Conditions: in vivo.
The nature of series [5]: Plasma concentration in Sprague-Dawley rat assessed as parent compound level at 10 mg/kg, po measured after 8 hrs. In kind it is ADME, organism-based. The method, boiled down:
(§2)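 SD rats given 10 mg/kg orally as parent or glycine prodrug (prodrug dose adjusted to parent), in 0.5% Methocel/0.1% Tween 80/99.4% water. Plasma and brain levels of parent measured 8 h post dose, n = 2; 0–8 h plasma AUC also determined.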

Series [6] in a line: Solubility of the compound in phosphate buffer at pH 6.4. The format is physicochemical. The method, boiled down: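 Solubility of parent compounds and prodrugs measured in 50 mM phosphate buffer, pH 6.4.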
Series [7] can be described thus: Metabolic stability in human liver microsomes assessed as compound remaining at 3 uM measured after 10 min. In kind it is ADME. The note with it: read-out: Stability. In a few lines: (§3)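 Test compound at 3.0 µM incubated with liver microsomes for 10 minutes; read-out is percent of parent remaining.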
In general terms: Microsomes from liver hold many membrane-bound enzymes, among them those of drug oxidation.

A short description of series [8]: Metabolic stability in rat liver microsomes assessed as compound remaining at 3 uM measured after 10 min. Conditions: read-out: Stability. The format is ADME. In a few lines: as §3
Series [9] can be described thus: Displacement of [Phe13,125I]Tyr19]-MCH from human MCHR1 E4Q/A5T double mutant expressed in HEK293 cells by TopCount scintillation counting method. The format is cell-based.
Series [10] is described as follows: Protein binding in Sprague-Dawley rat plasma at 10 mg/kg, po qd for 4 days. The format is ADME, organism-based. The note with it: read-out: PPB.
Series [11] has as its system Rattus norvegicus. Kind of series: Toxicity in Sprague-Dawley rat assessed as incidence of biliary lesions at 30 mg/kg, po for 4 days. The format is organism-based. The note with it: in vivo, 96 h. In a few lines:
(§4)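 SD rats dosed orally once daily for 4 days at 3, 10 and 30 mg/kg, as glycine prodrug in 0.5% Methocel/0.1% Tween 80 vehicle. Parent plasma and brain levels taken on day 4 at 20 h; n = 8. Biliary lesions examined.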

Series [12] in a line: Metabolic stability in mouse liver microsomes assessed as compound remaining at 3 uM measured after 10 min. The format is ADME. Conditions: read-out: Stability. In a few lines: as §3
Series [13] can be described thus: Lipophilicity, log P of the compound at pH 7 by HPLC analysis. The note with it: buffer. In kind it is physicochemical. The method, boiled down: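 LogP determined by HPLC at pH 7.0.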
Another series addresses hERG (KCNH2) (Homo sapiens, UniProt Q12809). Kind of series: Inhibition of human ERG at 1 uM by patch clamp assay.
Series [14] in a line: Plasma concentration in Sprague-Dawley rat assessed as 6-(4-chlorophenyl)-3-(4-((3,3-difluoro-1-hydroxycyclobutyl)methoxy)-3-methoxyphenyl)thieno[3,2-d]pyrimidin-4(3H)-one level measured on day 4 post 20 hrs of last dosage. The method, boiled down: as §4
Series [15] relates to Rattus norvegicus. Put plainly: Antiobesity activity in DIO Sprague-Dawley rat assessed as body weight loss at 10 mg/kg, po qd for 4 days. The format is functional. In a few lines:
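Sprague-Dawley rats dosed orally once daily for 4 days at 3, 10 and 30 mg/kg (vehicle 0.5% Methocel/0.1% Tween 80/99.4% water), n = 8; body weight change from baseline versus vehicle-treated animals, value given for 10 mg/kg.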

A short description of series [16]: Ratio of drug level in brain to plasma in Sprague-Dawley rat at 10 mg/kg, po measured after 8 hrs. The note with it: brain and plasma, read-out: BPR. The format is ADME, organism-based. The method, boiled down:
as §2

Series [17] is described as follows: Drug level in Sprague-Dawley rat brain assessed as 6-(4-chlorophenyl)-3-(4-((3,3-difluoro-1-hydroxycyclobutyl)methoxy)-3-methoxyphenyl)thieno[3,2-d]pyrimidin-4(3H)-one level measured on day 4 post 20 hrs of last dosage. In kind it is ADME, tissue-based. The note with it: in vivo, read-out: Ct. In a few lines: (§5)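 Sub-chronic study in Sprague-Dawley rats: oral glycinate prodrug at 3, 10 and 30 mg/kg once daily for 4 days, vehicle 0.5% Methocel/0.1% Tween 80/99.4% water; parent compound measured in brain on day 4 at 20 h.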

Series [18] is described as follows: Protein binding in rat plasma assessed as unbound fraction. In kind it is ADME, cell-free. The method, boiled down: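 Plasma protein binding reported as % free drug in rat, DIO rat, dog, cynomolgus monkey, rabbit and human plasma.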
The nature of series [19]: Plasma concentration in Sprague-Dawley rat at 10 mg/kg, po measured after 8 hrs. In kind it is ADME, organism-based. In a few lines: as §2
The nature of series [20]: AUC in Sprague-Dawley rat at 10 mg/kg, po measured after 8 hrs. The format is ADME, organism-based. Further details: time < 8 hr, dose 10 mg/kg, route oral. The note with it: in vivo.
A short description of series [21]: Drug uptake in Sprague-Dawley rat brain at 10 mg/kg, po measured after 8 hrs. The format is ADME, organism-based. The note with it: read-out: Drug uptake. In a few lines:
as §1

A short description of series [22]: Plasma concentration in Sprague-Dawley rat assessed as 6-(4-chlorophenyl)-3-(4-((3-hydroxyoxetan-3-yl)methoxy)-3-methoxyphenyl)thieno[3,2-d]pyrimidin-4(3H)-one level measured on day 4 post 20 hrs of last dosage. In a few lines:
as §4

Series [23] in a line: Drug level in Sprague-Dawley rat brain assessed as 6-(4-chlorophenyl)-3-(4-((3-hydroxyoxetan-3-yl)methoxy)-3-methoxyphenyl)thieno[3,2-d]pyrimidin-4(3H)-one level measured on day 4 post 20 hrs of last dosage. The format is ADME, tissue-based. The note with it: in vivo, read-out: Ct. The method, boiled down: as §5

What is called AUC is the area under the concentration-time curve, a measure of exposure. As a reminder, the solubility is the concentration that dissolves in the medium under given conditions. What is called pKi is the negative decadic logarithm of the Ki, by convention in mol/L. In general, logP refers to a log measure of how a compound divides between an organic and an aqueous phase. As a reminder, the inhibition is how much of the control response was suppressed.

Chain of hERG (KCNH2) (Q12809 whole entry): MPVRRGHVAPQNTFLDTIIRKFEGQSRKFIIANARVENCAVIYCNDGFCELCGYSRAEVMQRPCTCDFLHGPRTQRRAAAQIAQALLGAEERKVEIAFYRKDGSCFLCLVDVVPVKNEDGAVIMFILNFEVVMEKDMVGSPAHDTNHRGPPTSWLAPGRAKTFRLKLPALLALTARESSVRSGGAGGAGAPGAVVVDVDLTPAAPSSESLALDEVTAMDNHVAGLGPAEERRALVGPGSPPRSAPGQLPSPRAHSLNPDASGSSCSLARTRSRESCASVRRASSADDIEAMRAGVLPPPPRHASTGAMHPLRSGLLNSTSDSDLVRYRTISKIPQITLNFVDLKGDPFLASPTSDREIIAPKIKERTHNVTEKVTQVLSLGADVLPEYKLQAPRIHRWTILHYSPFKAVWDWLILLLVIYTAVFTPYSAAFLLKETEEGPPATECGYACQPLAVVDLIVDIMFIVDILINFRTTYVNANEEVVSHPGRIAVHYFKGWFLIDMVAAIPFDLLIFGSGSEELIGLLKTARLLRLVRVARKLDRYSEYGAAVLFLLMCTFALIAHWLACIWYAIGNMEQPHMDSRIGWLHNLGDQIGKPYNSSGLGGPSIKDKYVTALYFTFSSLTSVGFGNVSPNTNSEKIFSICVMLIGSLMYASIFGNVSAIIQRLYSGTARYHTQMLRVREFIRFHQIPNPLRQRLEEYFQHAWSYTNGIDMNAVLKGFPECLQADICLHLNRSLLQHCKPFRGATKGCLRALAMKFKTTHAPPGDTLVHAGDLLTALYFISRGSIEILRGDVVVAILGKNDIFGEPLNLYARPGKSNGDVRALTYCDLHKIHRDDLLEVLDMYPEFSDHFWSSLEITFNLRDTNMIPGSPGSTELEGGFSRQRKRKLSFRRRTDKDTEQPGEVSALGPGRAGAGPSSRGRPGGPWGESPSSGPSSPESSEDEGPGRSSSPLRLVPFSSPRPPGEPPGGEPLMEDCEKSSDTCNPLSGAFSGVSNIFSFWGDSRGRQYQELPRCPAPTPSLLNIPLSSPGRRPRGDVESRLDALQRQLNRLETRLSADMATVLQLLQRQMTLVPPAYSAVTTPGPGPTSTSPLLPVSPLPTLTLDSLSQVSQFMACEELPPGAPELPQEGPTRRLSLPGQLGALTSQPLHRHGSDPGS

For `Cc1c(C(=O)NN2CCCCC2)nn(-c2ccc(Cl)cc2Cl)c1-c1ccc(Cl)cc1` [RIMONABANT], the Activity in the series on Rattus norvegicus [1] was found to be 27%; in the series with Rattus norvegicus [2] it was 8.5%.
For the compound `COc1cc(-n2cnc3cc(-c4ccc(Cl)cc4)sc3c2=O)ccc1OCC1(OC(=O)CN)CCC1`, the results for the concentration at 8 h in series [3] and in series [5] were < 3 nM and 15 nM, respectively. The exposure (AUC) in series [4] came to 1.3 µM·h. Besides, the solubility in series [6] is < 1 µg/mL.
With `COc1cc(-n2cnc3cc(-c4ccc(Cl)cc4)sc3c2=O)ccc1OCC1(O)COC1`, the remaining at 10 min, 3 µM worked out at 100% in series [7], 47% in series [8] and 100% in series [12]. The negative-log Ki (pKi) in series [9] was 8.06. Also, the fraction unbound at 96 h in [10] was < 0.02. The Activity with Rattus norvegicus [11] stood at 40%. In series [13], this compound yielded a logP of 3.8. In series [6], the solubility was < 1 µg/mL.
In [9], `COc1cc(-n2cnc3cc(-c4ccc(Cl)cc4)sc3c2=O)ccc1OCCN1CCCC1` gave a pKi of 8.42 to 8.54.
With `COc1cc(-n2cnc3cc(-c4ccc(Cl)cc4)sc3c2=O)ccc1OCC(C)(C)OP(=O)(O)O`, the solubility in series [6] was < 1 µg/mL.
The compound `COc1cc(-n2cnc3cc(-c4ccc(Cl)cc4)sc3c2=O)ccc1OC[C@@H](C)O` showed a pKi in [9] of 8.02. In addition, on hERG (KCNH2), the inhibition at 1 µM was found to be 43.8%.
`COc1cc(-n2cnc3cc(-c4ccc(Cl)cc4)sc3c2=O)ccc1OCC1(OC(=O)CN)CC(F)(F)C1`: the concentration is 12800 nM in series [14] and 7960 nM in series [17]. Further, the figures for the concentration at 8 h in series [3] and in [5] were 11300 nM and 4500 nM, respectively. In addition, the AUC in series [4] turned out to be 38.1 µM·h. In addition, the Activity in the series with Rattus norvegicus [15] stood at 6.4%. For the same compound, in series [16], the Kp at 8 h is 2.5. For the same compound, the solubility in series [6] is < 1 µg/mL.
As to `COc1cc(-n2cnc3cc(-c4ccc(Cl)cc4)sc3c2=O)ccc1OCC1(O)CC1`, the remaining at 10 min, 3 µM in series [7] was 94%; in series [8], 61%; in series [12] it was 99%. In [9], this compound had a pKi of 7.76. Further, in series [10], the fraction unbound at 96 h is < 0.02. Moreover, the lipophilicity (logP) in series [13] is on record as 4.1. For the same compound, the solubility in [6] was < 1 µg/mL.
For `COc1cc(-n2cnc3cc(-c4ccc(Cl)cc4)sc3c2=O)ccc1OCC1(OC(=O)CN)CC1`, the concentration at 8 h in series [3] was < 3 nM; in [5], 113 nM. Besides, the area under the curve (AUC) in series [4] came out at 5.9 µM·h.
`COc1cc(-n2cnc3cc(-c4ccc(Cl)cc4)sc3c2=O)ccc1OCC(C)(C)O`: the remaining at 10 min, 3 µM is 100% in [7], 98% in series [8] and 90% in series [12]. The figures for the concentration at 8 h in [3] and in [5] were 7800 nM and 3530 nM, respectively. The log partition coefficient (logP) in series [13] amounted to 4.5. Besides, the Fu in series [18] is listed as 0.8%. The solubility in series [6] is < 1 µg/mL.
`COc1cc(-n2cnc3cc(-c4ccc(Cl)cc4)sc3c2=O)ccc1OCC1(O)CCCC1`: the values for the remaining at 10 min, 3 µM in series [7] and in [8] were 73% and 14%, respectively. Further, in series [9], the pKi is 7.92. Also, in series [10], the fraction unbound at 96 h was < 0.02. In [13], this compound gave a logP of 4.7. Moreover, the solubility in series [6] was < 1 µg/mL.
As to `COc1cc(-n2cnc3cc(-c4ccc(Cl)cc4)sc3c2=O)ccc1OCC1(O)CCOCC1`, the concentration at 8 h in [19] is 29 nM; in series [21], < 3 nM. Also, the remaining at 10 min, 3 µM in series [7] worked out at 87%; in series [8], 27%; in series [12], 98%. For the same compound, the exposure (AUC) at 8 h in [20] amounted to 0.4 µM·h. The pKi in series [9] is 7.95. Moreover, the fraction unbound at 96 h in [10] is < 0.02. The compound further yielded a logP in series [13] of 4.2. Besides, in series [6], the solubility was < 1 µg/mL.
`COc1cc(-n2cnc3cc(-c4ccc(Cl)cc4)sc3c2=O)ccc1OCC1(O)CCC1`: the concentration at 8 h in series [19] was 6 nM; in series [21], < 3 nM. The compound also came in with an AUC at 8 h in [20] of 0.2 µM·h. Also, in series [8], the remaining at 10 min, 3 µM worked out at 24%. The pKi in [9] is 8.01. The fraction unbound at 96 h in series [10] is < 0.02. Besides, in series [13], the lipophilicity (logP) came to 4.7. Further, the solubility in series [6] was < 1 µg/mL.
With `COc1cc(-n2cnc3cc(-c4ccc(Cl)cc4)sc3c2=O)ccc1OCC1(OC(=O)CN)COC1`, the figures for the concentration in series [22] and in series [23] were 37 nM and < 3 nM, respectively. Also, the figures for the concentration at 8 h in series [3] and in [5] were 1130 nM and 1160 nM, respectively. Further, in series [4], the AUC was determined as 34.9 µM·h. For the same compound, the Activity in the series on Rattus norvegicus [15] came to 0%.
